Screening results (PubChem)
MC4R barr agon: MC4R agonists recruiting beta-arrestin, primary screen, cell-based, luminescence, agonist arm of biased-ligand search; U2OS MC4R beta-arrestin complementation; percent of melanotan II response, DMSO zero; 0.98% of 360,000 active; activation, % at 8.9 µM; Melanocortin receptor 4 (Homo sapiens), P32245;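 active = activation above a per-plate cutoff, the mean activation of sample wells on that plate plus 3 SD, cut at about 8% in these data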
Target sequence (P32245 whole entry, looked up): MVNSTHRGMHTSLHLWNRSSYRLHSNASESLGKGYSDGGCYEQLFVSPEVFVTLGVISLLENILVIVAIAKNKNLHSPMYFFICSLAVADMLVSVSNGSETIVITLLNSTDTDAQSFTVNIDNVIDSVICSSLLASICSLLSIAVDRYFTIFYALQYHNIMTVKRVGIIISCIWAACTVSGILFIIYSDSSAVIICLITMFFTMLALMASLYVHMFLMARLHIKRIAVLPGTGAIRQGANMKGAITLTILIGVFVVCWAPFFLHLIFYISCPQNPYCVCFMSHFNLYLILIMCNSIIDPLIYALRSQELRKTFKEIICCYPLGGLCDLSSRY
Rev-erbA mod: modulators of Rev-erb alpha DNA binding, primary screen, biochemical, FITC-DNA, fluorescence polarization, uHTS | Rev-erbα–FITC-DNA binding, 90 min | activity, % at 10 µM | 0.79% of 370,000 active | AID 1259318, 2017;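 active = activity above about 14%, limit read from the data; passing the limit was not always enough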;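 note: 0% = DMSO wells with 35 nM protein and 100% = DMSO wells with 750 nM protein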
MC4R antagonist: MC4R antagonists of cAMP signaling, primary screen, cell-based, TR-FRET, antagonist arm of biased-ligand search | MC4R-expressing cells, MTII-stimulated cAMP, LANCE TR-FRET | inhibition, % at 6.5 µM | 0.48% of 360,000 active | AID 540295, 2011;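 active = inhibition above its plate's cutoff, the mean of tested wells on that plate plus 3 SD, cut at about 29% in these data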;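 note: 0% = Melanotan II alone and 100% = Melanotan II plus saturating MCL0020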
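Material: human MC4R-expressing U2OS cells. Probe or stimulus: Melanotan II challenge. Dosing: 6.5 µM single dose. Times: 30-min compound, 1-h challenge, 1-h detection, room temperature. Technique: TR-FRET with Eu-cAMP and labeled anti-cAMP, 671 nm. Replication: singlicate.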
PG9 binder: binders of HIV-1 gp120 antibody PG9, primary screen, biochemical, TR-FRET | 0.43% of 360,000 active | TR-FRET gp120-PG9 antibody binding | inhibition, % at 6.7 µM | HIV-1 gp120 / PG9 antibody interaction; in the data active = inhibition above about 8.5%
NTR1 ag: agonists of human NTR1, primary screen, imaging, U2OS cells, beta-arrestin-GFP, high content. NTR1-U2OS beta-arrestin-GFP spot imaging, agonist mode. activation, % at 20 µM. Neurotensin receptor type 1 (Homo sapiens), P30989. 0.17% of 330,000 active;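 active = activation at or above 40% of the spot to cytoplasm intensity ratio, with at least 20 cells analyzed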;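 note: 0% = DMSO without peptide and 100% = 100 nM NTR1 peptide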
NTR1 ag conf: NTR1 agonists, single-dose retest, confirmation, imaging, U2OS cells, beta-arrestin-GFP, single concentration. shares compounds with NTR1 ag. NTR1-U2OS beta-arrestin-GFP translocation imaging. activation, % at 20 µM. 38% of 480 active. AID 504550, 2011;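 active = mean activation at 20 µM of at least 40%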;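 note: 0% = DMSO without peptide and 100% = 100 nM NTR1 peptide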
U2OS cAMP counter: nonselective cAMP signaling inhibitors, parental cells, counter-screen for MC4R biased antagonist project, cell-based, TR-FRET, U2OS, forskolin, triplicate; 26% of 1,600 active; shares compounds with MC4R antagonist; AID 602193, 2012; inhibition, % at 6.5 µM; LANCE TR-FRET;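 active = mean inhibition over triplicates above the low-control well mean plus 3 SD, set per campaign, cut at about 13% in these data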;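 note: signal is single emission at 671 nm which falls as cellular cAMP rises; 0% = forskolin-stimulated wells and 100% = buffer without forskolin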
MC4R antag conf: MC4R cAMP antagonists, retest, confirmation, cell-based, TR-FRET. shares compounds with MC4R antagonist. MC4R-expressing cells, MTII-stimulated cAMP. inhibition, % at 6.5 µM. 27% of 1,600 active. AID 602195, 2012; in the data active = inhibition above about 29%;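 note: 0% = agonist stimulated wells alone and 100% = agonist stimulated wells plus saturating reference antagonist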
MC4R barr conf: MC4R beta-arrestin agonists, retest, confirmation, cell-based, luminescence, U2OS; shares compounds with MC4R barr agon; U2OS MC4R beta-arrestin recruitment; scaled DMSO 0%, Melanotan II 100%; activation, % at 8.9 µM; 31% of 2,400 active; AID 602192, 2012;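 active = mean activation across replicates above the hit cutoff set in the earlier primary screen, cut at about 8% in these data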
MOR-DOR barr ag: agonists of MOR-DOR heterodimerization, counter-screen for MC4R biased agonist project, cell-based, luminescence; shares compounds with MC4R barr agon; U2OS PathHunter beta-arrestin, beta-gal luminescence; percent of deltorphin B response, DMSO zero; activation, % at 9.2 µM; 5.8% of 2,400 active; AID 602194, 2012;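 active = mean activation across replicates exceeds the hit threshold derived in the earlier primary screen, cut at about 18% in these data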;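 note: 100% = deltorphin B at 0.9 µM final and 0% = DMSO alone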
Numbers without * were called inactive. Compounds with a hit are over-represented: about 2.5% of the library has one in this group of screens.

What do the screens show for `Cc1cc(C)cc(OCC(O)CN2CCC(CN3C(=O)c4cccc5cccc(c45)C3=O)CC2)c1` (stereo unspecified)?
MC4R barr agon: 31*; Rev-erbA mod: -1; MC4R antagonist: 9; PG9 binder: -1; NTR1 ag: 48*; NTR1 ag conf: 58*; MC4R barr conf: 33*; MOR-DOR barr ag: 14

Results for CCCCNc1c(-c2ccc(OC)c(SC(C)CC)c2)nc2ccc(C)cn12 (stereo unspecified) ?
MC4R barr agon: 1; Rev-erbA mod: 1; MC4R antagonist: 36*; PG9 binder: 2; NTR1 ag: 51*; NTR1 ag conf: 72*; U2OS cAMP counter: 22*; MC4R antag conf: 48*

How did Cn1c(=O)c(=O)n(C)c2cc(S(=O)(=O)N3CCCCC3)ccc21 do in these assays?
MC4R barr agon: -1; Rev-erbA mod: -3; MC4R antagonist: 3; PG9 binder: 1; NTR1 ag: 5

Results for NNC(=O)c1cc(-c2cccs2)nc2ccccc12 ?
MC4R barr agon: 1; Rev-erbA mod: -7; MC4R antagonist: 6; PG9 binder: -1; NTR1 ag: 0

What do the screens show for `O=C1c2cccc3cccc(c23)C(=O)N1CC1CCN(CC(O)COc2ccc3ccccc3c2)CC1` (stereo unspecified)?
MC4R barr agon: 55*; Rev-erbA mod: 11; MC4R antagonist: -3; PG9 binder: 1; NTR1 ag: 41*; NTR1 ag conf: 59*; MC4R barr conf: 22*; MOR-DOR barr ag: 16

Results for COC(=O)N1C[C@H](OC(=O)c2ccc(-c3ccccc3)cc2)[C@H]2C[C@@H]1c1ccccc1O2 ?
Rev-erbA mod: 1; PG9 binder: -1

Results for CC1(C)CC(=O)C(C(C2=C(O)CC(C)(C)CC2=O)c2ccc(Br)s2)C(=O)C1 (stereo unspecified) ?
MC4R barr agon: 1; Rev-erbA mod: 3; MC4R antagonist: 39*; PG9 binder: 1; NTR1 ag: 59*; NTR1 ag conf: 45*; U2OS cAMP counter: 12; MC4R antag conf: 12

What do the screens show for `CN(C)c1ccc(-n2cccc2/C=C/[N+](=O)[O-])cc1`?
MC4R barr agon: 2; Rev-erbA mod: -2; MC4R antagonist: 39*; PG9 binder: 0; NTR1 ag: 63*; NTR1 ag conf: 66*; U2OS cAMP counter: 9; MC4R antag conf: 31*

What do the screens show for `Cc1cccnc1NC(=O)CNC(=O)c1sc2ccccc2c1Cl`?
MC4R barr agon: -1; Rev-erbA mod: 1; MC4R antagonist: 4; PG9 binder: 1; NTR1 ag: -1

Results for COC(=O)[C@]12C[C@H](CC(=O)NCCC(C)C)C(=O)N(CCC3=CCCCC3)C1=C[C@H](C1CCCC1)O[C@@H]2C ?
Rev-erbA mod: 6

What do the screens show for `COc1ccc(C(=O)OCCN2CCN(C3CN(Cc4cn(Cc5cccc(F)c5)nn4)S(=O)(=O)C3)CC2)cc1OC` (stereo unspecified)?
Rev-erbA mod: -2

Results for COC(=O)c1ccc(/C=C/C(=O)OCC(=O)Nc2sccc2C(N)=O)cc1 ?
MC4R barr agon: 4; MC4R antagonist: 36*; NTR1 ag: 45*; NTR1 ag conf: 77*; U2OS cAMP counter: 15*; MC4R antag conf: 29*

How did COc1ccc(C(=O)c2cccc(C(=O)c3ccc(OC)c(C)c3)c2)cc1C do in these assays?
MC4R barr agon: -1; Rev-erbA mod: -1; MC4R antagonist: -3; PG9 binder: -1; NTR1 ag: 5

What do the screens show for `Fc1ccc(Cn2ccc3ccc(-c4ccc5ccn(Cc6ccc(F)cc6F)c5c4)cc32)c(F)c1`?
Rev-erbA mod: 4

Results for Cc1cc(C)n(-c2nc(N(c3ccccc3)c3ccccc3)nc(-n3nc(C)cc3C)n2)n1 ?
MC4R barr agon: 4; MC4R antagonist: 62*; NTR1 ag: 84*; NTR1 ag conf: 75*; U2OS cAMP counter: 3; MC4R antag conf: -7

How did CCCOC(=O)c1cccc(Nc2nc(-c3cccnc3)nc3ccccc23)c1 do in these assays?
MC4R barr agon: 26*; Rev-erbA mod: 9; MC4R antagonist: 21; PG9 binder: -1; NTR1 ag: 44*; NTR1 ag conf: 44*; MC4R barr conf: 17*; MOR-DOR barr ag: 11

How did CC(C)c1ccc(Nc2nnc(SC3CCOC3=O)s2)cc1 (stereo unspecified) do in these assays?
MC4R barr agon: -3; Rev-erbA mod: 2; MC4R antagonist: 31*; PG9 binder: -1; NTR1 ag: 52*; NTR1 ag conf: 76*; U2OS cAMP counter: 41*; MC4R antag conf: 33*

How did COC(=O)c1c(NC(=O)COC(=O)c2ccc(O)cc2)sc2c1CCCCC2 do in these assays?
MC4R barr agon: 3; Rev-erbA mod: 0; MC4R antagonist: 30*; PG9 binder: 0; NTR1 ag: 43*; NTR1 ag conf: 33; U2OS cAMP counter: -1; MC4R antag conf: 6

How did CS(=O)(=O)c1ncc(Cl)c(C(=O)Nc2ccc(OC(F)F)cc2)n1 do in these assays?
MC4R barr agon: -2; MC4R antagonist: 12; NTR1 ag: 4
